# Assay outcomes deposited in PubChem BioAssay by The Scripps Research Institute Molecular Screening Center.
# NPY-Y1 PAM-ag: potentiators or agonists of human neuropeptide Y receptor Y1; NPY-Y1 expressing cells, potentiator/agonist activation; activation, % at 3.6 µM; P25929; actives 0.37% (n = 220,000); in the data active = activation above about 33%, passing the limit was not always enough;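 note: cells stimulated with NPY at EC10 then isoproterenol at EC100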
# NPY-Y2 antag: NPY-Y2 (human) receptor antagonism; inhibition, % at 2.7 µM; NPY-Y2 expressing cells, antagonist mode; actives 0.99% (n = 140,000); P49146; in the data active = inhibition above about 17%
# Target sequence (P49146 whole entry, looked up): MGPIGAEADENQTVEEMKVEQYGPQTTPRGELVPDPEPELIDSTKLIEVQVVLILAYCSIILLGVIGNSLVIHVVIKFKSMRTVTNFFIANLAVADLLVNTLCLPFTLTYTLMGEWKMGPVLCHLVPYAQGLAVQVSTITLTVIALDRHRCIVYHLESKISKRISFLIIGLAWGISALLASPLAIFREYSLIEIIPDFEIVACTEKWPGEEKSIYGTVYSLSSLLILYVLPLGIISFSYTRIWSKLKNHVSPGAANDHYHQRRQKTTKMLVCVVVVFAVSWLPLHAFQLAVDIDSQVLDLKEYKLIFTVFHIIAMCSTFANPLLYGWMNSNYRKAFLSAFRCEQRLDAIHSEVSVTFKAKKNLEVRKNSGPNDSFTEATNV
# NPY2 pot ag: human NPY-Y2 potentiation or agonism, primary screen; P49146; cells expressing NPY-Y2, potentiator/agonist read-out; activation, % at 3.6 µM; actives 0.45% (n = 220,000); in the data active = activation above about 27%;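 note: cells stimulated with NPY near EC25 plus isoproterenol at EC100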
# NPY Y1 blocker: blocks the human neuropeptide Y Y1 receptor. actives 1% (n = 200,000). inhibition, % at 3.6 µM. P25929. HEK293-CNG Y1 cells, membrane potential fluorescence; NPY at EC95, then isoproterenol;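 active = inhibition above the campaign mean inhibition of all tested compounds plus 3 SD, cut at about 20% in these data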
#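 Benchmarks – high control isoproterenol alone, low control NPY with isoproterenol · Material – HEK293 Y1/CNG channel cell line · Times – dye 3 h, compound 60 min room temperature, stimulation 45 min · Probe or stimulus – NPY (25 nM), isoproterenol (1 µM), Ro 20-1724 (25 µM) · Evaluation – % inhibition of NPY effect · Signal – fluorescence, membrane potential probe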
# NPY-Y1 antag ct: human NPY-Y1 antagonism in NPY-Y2 counter-screen. shares compounds with NPY-Y2 antag. inhibition, % at 3.6 µM. actives 19% (n = 710). cell-based NPY-Y1 antagonism counterscreen; in the data active = inhibition above about 20%;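 note: cells challenged with NPY then isoproterenol with cAMP sensed through a CNG channel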
# NPY-Y2 ant conf: confirmation of human neuropeptide Y receptor Y2 antagonists. shares compounds with NPY-Y2 antag. HEK293 NPY-Y2 CNG channel, membrane potential fluorescence. inhibition, % at 2.8 µM. actives 32% (n = 710);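 active = mean inhibition of triplicate wells above the hit cutoff set in the primary screen, cut at about 17% in these data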
# A number is an active result; – = inactive; · = not tested or not shown. In the library only some 1.8% were active in any assay of this set; here they are far more common.
SMILES,NPY-Y1 PAM-ag,NPY-Y2 antag,NPY2 pot ag,NPY Y1 blocker,others
Cc1cccc(-n2c(-c3ccccc3)nc3ccccc3c2=O)n1,–,·,–,–,
CC(CCc1ccccc1)NC(C)C(O)c1ccc(O)cc1 (stereo not given),92.0,–,85.8,–,
CCC1C(c2ccccc2)NC(c2ccccc2)CC1(O)c1ccc(F)cc1 (stereo not given),–,·,–,·,
O=P(Oc1ccccc1)(Oc1ccccc1)C(Nc1ccccc1)c1ccccc1 (stereo not given),–,28.2,–,–,NPY-Y1 antag ct=26.5;NPY-Y2 ant conf=20.0
Cc1ccc(OP(=O)(O)Oc2ccc(C)cc2)cc1,–,–,–,25.8,
CCC(=NCCC(c1ccccc1)c1ccccc1)c1c(O)[nH]c(=O)[nH]c1=O,–,35.1,–,–,NPY-Y1 antag ct=39.8;NPY-Y2 ant conf=66.8
CCOC(=O)C1=CC(=C2C(=O)N(CC)C(=S)N(CC)C2=O)c2ccccc2O1,–,·,–,–,
COC(=O)[C@@H]1C[C@H]1[C@@H](NP(=O)(c1ccccc1)c1ccccc1)c1ccccc1,–,–,–,–,
O=C(c1ccco1)c1cn(Cc2ccccc2Cl)c2ccccc12,–,23.9,–,–,NPY-Y1 antag ct=–;NPY-Y2 ant conf=–
O=C(c1ccco1)c1cn(Cc2ccccc2)c2ccccc12,–,–,–,–,
Cc1cc(C)n2nc(SC(C)C(=O)N3CCC4(CC3)OCCO4)nc2n1 (stereo not given),73.4,–,98.8,–,
COc1ccc2c(c1)c(CCN)c(C)n2Cc1ccccc1,–,·,–,·,
Cc1cc(OC(=O)CCCNC(=O)OC(C)(C)C)c2c3c(c(=O)oc2c1)CCC3,–,–,–,–,
CCCCn1c(C)c(C(=O)OCC)c2c(CN3CCOCC3)c(O)ccc21,–,33.9,–,33.2,
CCN(CCNc1ccc([N+](=O)[O-])c2cccnc12)S(=O)(=O)c1ccccc1,61.3,–,69.7,–,
O=C(C(Cc1ccccc1)NS(=O)(=O)c1ccc(F)cc1)N1CCC2(CC1)OCCO2 (stereo not given),–,–,–,–,
COc1ccc(C)cc1NC(=O)c1c(C)nn(Cc2ccccc2)c1Cl,–,21.4,–,20.2,
C=C[C@@H]1C[C@@]1(C)[C@@H](NP(=O)(c1ccccc1)c1ccccc1)c1ccccc1,–,23.1,–,37.8,
CCN1CCN(Cc2ccc(C)cc2)CC1,–,–,–,–,
CCC(=NCc1ccc2c(c1)OCO2)c1c(O)n(C2CCCCC2)c(=O)[nH]c1=O,–,–,–,–,
CC1CCC(C(C)C)C(OC(=O)COC(=O)c2ccccc2N)C1 (stereo not given),–,18.3,–,–,NPY-Y1 antag ct=–;NPY-Y2 ant conf=–
CCOP(=S)(OCC)c1ccc(N(C)C)cc1,–,17.2,–,–,NPY-Y1 antag ct=–;NPY-Y2 ant conf=–
CC(Oc1ccc(-c2ccccc2)cc1)C(=O)O (stereo not given),–,–,–,24.8,
CC12CC[C@H]3[C@@H](CCC4(O)C[C@H](O)CCC34/C=N/NC(=O)c3ccccc3Cl)C1(O)CCC2C1=CC(=O)OC1 (stereo not given in full),–,·,–,·,
CN(C)c1ccc(P(=S)(N(C)C)N(C)C)cc1,–,–,–,–,
SMILES,NPY-Y1 PAM-ag,NPY-Y2 antag,NPY2 pot ag,NPY Y1 blocker,others
C[C@H]1O[C@@H](O[C@H]2[C@@H](O)C[C@H](O[C@H]3[C@@H](O)C[C@H](O[C@H]4CC[C@@]5(C)[C@H](CC[C@@H]6[C@@H]5CC[C@]5(C)[C@@H](C7=CC(=O)OC7)CC[C@]65O)C4)O[C@@H]3C)O[C@@H]2C)C[C@H](O)[C@@H]1O,–,44.5,–,50.9,
CCOC(=O)c1c(C)n(Cc2ccco2)c2ccc(O)cc12,–,–,–,–,
Cc1cc(C=C2C(=O)N(C)C(=S)N(C)C2=O)c(C)n1-c1cccnc1,–,–,–,–,
C[C@@H]1O[C@@H](O[C@H]2C[C@@H](O)[C@]3(CO)[C@H]4[C@H](O)C[C@]5(C)[C@@H](C6=CC(=O)OC6)CC[C@]5(O)[C@@H]4CC[C@]3(O)C2)[C@H](O)[C@H](O)[C@H]1O,–,21.9,–,33.8,
CC(C)CNP(=S)(c1ccccc1)C(C)(C)C (stereo not given),–,·,–,·,
CN(C(=O)CNC(=O)OCc1ccccc1)c1ccc(Br)cc1C(=O)c1ccccc1Cl,–,18.1,–,23.1,
COC(=O)[C@H]1C[C@@H]1[C@H](NP(=O)(c1ccccc1)c1ccccc1)c1ccccc1,–,18.6,–,39.6,
Cc1cc(NC(=O)C(Cl)(Cl)Cl)no1,–,·,–,·,
Cc1ccsc1C(=O)C1CCCN(Cc2ccccc2O)C1 (stereo not given),–,·,–,–,
NC1C2CN3CCN(C2)CC1(c1ccccc1)C3 (stereo not given),–,·,–,·,
CC(NCc1ccc(Cl)cc1)C(O)c1ccccc1 (stereo not given),–,–,–,–,
CCN(CCNc1ccc([N+](=O)[O-])c2cccnc12)S(=O)(=O)c1ccc(Cl)cc1,–,–,–,–,
CCN1CCN(Cc2cc(C(C)(C)C)c(O)c(C(C)(C)C)c2)CC1,68.4,–,62.4,–,
O=C(c1cc(F)ccc1F)C1CCCN(Cc2ccc3nonc3c2)C1 (stereo not given),–,·,–,–,
COP(=O)(OC)C(Nc1ccccn1)c1ccccc1 (stereo not given),–,–,–,–,
CC(=O)N1N=C2C3CCN(CC3)C2C1c1ccccc1 (stereo not given),–,–,–,–,
OC(c1ccc(F)cc1)C(c1ccccc1)N1CCOCC1 (stereo not given),–,–,–,–,
Cc1cc(OC(=O)CCNC(=O)OC(C)(C)C)c2c3c(c(=O)oc2c1)CCC3,–,–,67.7,–,
CN[C@H]1C[C@H]2O[C@@](C)([C@H]1OC)n1c3ccccc3c3c4c(c5c6ccccc6n2c5c31)C(=O)NC4,–,30.1,–,54.3,
CC(C)(C)NCC(O)c1cc(Cl)c(N)c(Cl)c1 (stereo not given),96.6,–,87.8,–,
O=C(N/N=C/c1c(O)n(CCc2ccccc2)c(=O)[nH]c1=O)c1ccccc1,–,·,–,·,
CCNC(=O)C1OC(n2cnc3c(N)ncnc32)C(O)C1O (stereo not given),–,137.6,–,126.8,
N#Cc1ccccc1Cn1cc(C(=O)c2ccco2)c2ccccc21,–,17.2,–,–,NPY-Y1 antag ct=–;NPY-Y2 ant conf=–
N=C(N)c1c(O)n(C2CCCCC2)c(=O)n(C2CCCCC2)c1=O,–,–,31.0,–,
